Source: PubChem
Rows were chosen to be rich in hits. Some 1.8% of all compounds tested hit in one or more screens of this group.
STEP inh = STEP (human) phosphatase inhibition | inhibition, % at 20 µM | recombinant STEP, OMFP fluorogenic substrate, fluorescence | actives 0.25% (n = 360,000) | P54829;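 active = inhibition at 20 µM, scaled per plate between control wells, above about 37%, limit read from the data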
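System: isolated STEP enzyme; schedule: 20 min enzyme reaction at room temperature, protected from light; medium: Bis-Tris buffer pH 6.0, 2.5 mM DTT, 0.005% Tween 20; signal: fluorescence, 480/540 nm; dosing: single compound dose of 20 µM, 1% DMSO final; also added: OMFP substrate, 25 µM final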
LMPTP block = blocks human LMPTP phosphatase | P24666 | recombinant LMPTP-A, OMFP fluorogenic substrate, fluorescence intensity | inhibition, % at 20 µM | actives 0.22% (n = 360,000) | AID 651560;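 active = compounds that cut the enzyme signal by at least half of the control window in the single-dose screen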
Target sequence (P24666 whole entry, looked up): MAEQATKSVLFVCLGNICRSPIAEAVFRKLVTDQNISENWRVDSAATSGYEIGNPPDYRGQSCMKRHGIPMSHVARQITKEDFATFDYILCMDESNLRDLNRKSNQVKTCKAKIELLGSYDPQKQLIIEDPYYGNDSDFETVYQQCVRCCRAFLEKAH
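test system = LMPTP-A | amount = 0.625 nM LMPTP-A final | reagent = fluorogenic phosphatase substrate OMFP at 400 µM final | incubation = 50 min at room temperature | benchmarks = no-enzyme low control, uninhibited high control | medium = Bis-Tris pH 6.0, DTT, detergent | signal = fluorescence intensity of OMFP turnover product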
SUMO1-SIM PPI = SUMO1-SIM interaction modulation | inhibition, % at 20 µM | SUMO1 binding to a labelled peptide, TR-FRET, 1 h | actives 0.33% (n = 360,000) | P63165; in the data active = inhibition above about 37%
Target sequence (P63165 whole entry, looked up): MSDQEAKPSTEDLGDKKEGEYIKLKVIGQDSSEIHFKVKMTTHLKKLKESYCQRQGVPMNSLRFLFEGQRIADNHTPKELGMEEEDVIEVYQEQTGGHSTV
Scp-1 inhibitor = Scp-1 (human) phosphatase inhibition. Q9GZU7. Recombinant Scp1, phosphopeptide, malachite green phosphate absorbance. inhibition, % at 20 µM. actives 0.88% (n = 340,000);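 active = inhibition above about 50% at 20 µM, limit read from the data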
Target sequence (Q9GZU7 76-261 limits assumed): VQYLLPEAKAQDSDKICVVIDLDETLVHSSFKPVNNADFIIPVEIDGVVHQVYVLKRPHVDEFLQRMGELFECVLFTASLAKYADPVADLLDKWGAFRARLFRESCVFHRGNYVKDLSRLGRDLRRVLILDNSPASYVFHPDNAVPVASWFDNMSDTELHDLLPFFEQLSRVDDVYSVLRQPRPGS
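Test system: SCP-1 phosphatase catalytic domain, residues 76-261 | Compound dosing: One concentration, 20 µM, with 1.0% DMSO | Schedule: 45 min room-temperature reaction, 5 min colour, 30 min stabiliser | Detection: Absorbance at 630 nm | Read-out basis: % inhibition of SCP-1 phosphate liberation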
DNMT1 inh = inhibitors of human DNMT1; actives 0.83% (n = 360,000); P26358; DNMT1 molecular beacon, Hinp1I cleavage, fluorescence; inhibition (reported as % activation of signal), % at 10 µM; in the data active = inhibition above about 50%
DNMT1 interf DR = counter-screen for DNMT1 inhibitors: spectral interference, dose response; molecular beacon fluorescence; shares compounds with DNMT1 inh; 200 tested, under 10 active; IC50, µM; call rule not given here
DNMT1 confirm = confirmation of human DNMT1 inhibitors | shares compounds with DNMT1 inh | DNMT1 molecular beacon HinP1I cleavage, fluorescence | inhibition, % at 10 µM | actives 8% (n = 2,300) | AID 602385;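 active = average inhibition of at least 30% in the single-concentration confirmation test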
Beacon interf = counter-screen for DNMT1 inhibitors: spectral interference | activation (fluorescence interference), % at 10 µM | actives 1% (n = 2,300) | DNMT1 molecular beacon spectral interference counterscreen, fluorescence 485/520 | shares compounds with DNMT1 inh;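 active = activation of at least 30% at 10 µM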;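 also: DNMT1 catalytic domain with a HinP1I cleavage step and a FAM/dabcyl DNA beacon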
Each line names hits and unclear results; the compound was inactive in the other large screens (follow-up assays come after a bar, where shown).

Cc1c(NC2=NC(C)(C)Cc3ccccc32)c(=O)n(-c2ccccc2)n1C	none
COc1ccc2c(c1)CCN1C2CCN2C(=O)CCC21 (configuration not stated)	none
Cc1ccc(-n2cc(CN(C)Cc3nccn3C)c(-c3ccc(F)cc3)n2)cc1	none
CCOC(=O)c1c(C)[nH]c(C(=O)OCC(=O)N2CCc3ccccc32)c1C	DNMT1 inh 62 | DNMT1 confirm inactive | Beacon interf inactive
CCN(CC)c1ccc2cc(C=O)c(=O)oc2c1	DNMT1 inh 71 | DNMT1 confirm 39 | Beacon interf 59
CC1CCN(C(=O)COC(=O)c2ccc3c(c2)OCO3)CC1	none
Cc1c(NC(=O)COC(=O)CSc2ccc([N+](=O)[O-])cc2)c(=O)n(-c2ccccc2)n1C	none
CC(C)n1c(=S)[nH]c2scc(-c3cccs3)c2c1=O	DNMT1 inh 80 | DNMT1 confirm inactive | Beacon interf inactive
O=C(CCc1nc2ccccc2c(=O)[nH]1)Nc1nnc(SCc2ccc(F)cc2)s1	DNMT1 inh 64 | DNMT1 confirm inactive | Beacon interf 77
N#Cc1cnn(Cc2ccccc2)c1N	DNMT1 inh 72 | DNMT1 confirm inactive | Beacon interf inactive
COc1ccccc1N1CCN(/N=C/c2ccc(Cl)c([N+](=O)[O-])c2)CC1	DNMT1 inh 99 | DNMT1 interf DR inactive | DNMT1 confirm 35 | Beacon interf inactive
COC(=O)c1sccc1NC(=O)Cc1ccc(OC)cc1	DNMT1 inh 92 | DNMT1 confirm inactive | Beacon interf inactive
Nc1c(C(=O)NCc2ccc(F)cc2)c2nc3ccccc3nc2n1CCCN1CCOCC1	none
COC(=O)[C@]12CCCCC=C1N(CCc1ccc(OC)c(OC)c1)C(=O)[C@H](CC(=O)NCCCN1CCCC1=O)C2	none (no result: STEP inh, Scp-1 inhibitor, DNMT1 inh)
CCc1nc2ccc(C(=O)NCc3ccccc3OC)cn2c1N(C)Cc1ccc(OC)cc1	none (no result: Scp-1 inhibitor)
CCCCn1c(SCC(=O)NCc2ccco2)nnc1-c1ccco1	none
O=[N+]([O-])c1ccccc1N/N=C\c1ccccc1Cl	none
CCCC1=NN2C(=N)/C(=C\c3ccc(SCc4ccco4)o3)C(=O)N=C2S1	LMPTP block 51, SUMO1-SIM PPI 50, Scp-1 inhibitor 81, DNMT1 inh 105 | DNMT1 confirm inactive | Beacon interf inactive
O=C(c1ccc2c(=O)n3c(nc2c1)CCC3)N1CCN(S(=O)(=O)c2cccc(F)c2)CC1	DNMT1 inh 79 | DNMT1 confirm inactive | Beacon interf inactive
CCOc1ccc(/C=N/NC(=O)c2cc3ccccc3cc2OC)cc1	none
O=C(c1cccc(Cl)c1)N1CCN(Cc2ccc3c(c2)OCO3)CC1	DNMT1 inh 90 | DNMT1 confirm inactive | Beacon interf inactive
O=C(O)CCN1C(=O)/C(=C\c2ccc(OCc3ccccc3)c(OCc3ccccc3)c2)SC1=S	DNMT1 inh 98 | DNMT1 confirm inactive | Beacon interf inactive
Cc1ccc2nc(SCC(=O)NCc3ccccc3Cl)nc(=O)n2c1	none
Cc1cc(C)c2nc(N3C(=O)C(O)=C(C(=O)c4ccco4)C3c3ccco3)sc2c1 (configuration not stated)	Scp-1 inhibitor 51.6, DNMT1 inh 57.8 | DNMT1 confirm inactive | Beacon interf inactive
CC(=O)c1ccc(OCCCC(=O)NNC(=O)c2ccccn2)cc1	none
CC(C)CNC(=O)COC(=O)c1c2c(nc3ccccc13)/C(=C\c1cccs1)CC2	none
O=[N+]([O-])c1cccc(/C=C/c2nc(C=Nc3ccc4ccccc4c3)c(O)o2)c1	DNMT1 inh 53 | DNMT1 confirm inactive | Beacon interf inactive
Cc1ccc(-c2nnc(Nc3cccc(O)c3)c3ccccc23)cc1S(=O)(=O)NCCO	DNMT1 inh 90 | DNMT1 confirm inactive | Beacon interf inactive
CN(C)c1ccc(-c2ccnc3c2CC(C)(C(=O)NCC2CCOCC2)O3)cc1 (configuration not stated)	DNMT1 inh 59 (no result: Scp-1 inhibitor) | DNMT1 confirm inactive | Beacon interf inactive
O=C(N/N=C1/C(=O)c2cccc3cccc1c23)c1ccc(Cl)cc1	STEP inh 99, LMPTP block 94, SUMO1-SIM PPI 71, Scp-1 inhibitor 95, DNMT1 inh 96 | DNMT1 confirm inactive | Beacon interf inactive
CN(C)S(=O)(=O)c1ccc2c(c1)C(CC(=O)O)OC2=O (configuration not stated)	DNMT1 inh 91 | DNMT1 confirm inactive | Beacon interf inactive
Cc1ccc(COC(=O)Cc2coc3cc(O)ccc23)cc1	none
O=C1CN(C(=O)NCC(=O)N[C@H](Cc2ccccc2)C(=O)O)c2ccccc2N1	DNMT1 inh 74 | DNMT1 confirm inactive | Beacon interf inactive
CC(NC(=O)CCc1ccccc1)c1ccc2c(c1)OCO2 (configuration not stated)	none
Cc1c(C(=O)OCC(=O)N2CCC(C)CC2)oc2ccccc12	none
CN(Cc1ccccc1)C(=O)CN1C(=O)NC2(CCCc3sccc32)C1=O (configuration not stated)	none (no result: Scp-1 inhibitor)
CCc1ccc(NC(=O)CN(CC(=O)Nc2ccc(CC)cc2)CC(C)O)cc1 (configuration not stated)	none
COc1ccc2nc(C)cc(SCC(=O)N/N=C/c3cccc4ccccc34)c2c1	DNMT1 inh 53.2 | DNMT1 confirm inactive | Beacon interf inactive
C[C@H](CO)N1C[C@H](C)[C@@H](CN(C)S(=O)(=O)c2cn(C)cn2)Oc2c(NC(=O)Nc3ccc4c(c3)OCO4)cccc2C1=O	none
O=C(O)C1=CCC=CC1C(=O)O (configuration not stated)	SUMO1-SIM PPI 69, DNMT1 inh 99 (no result: Scp-1 inhibitor) | DNMT1 confirm inactive | Beacon interf inactive
COC(=O)c1sc(N2C(=O)c3oc4ccccc4c(=O)c3C2c2cccs2)nc1C (configuration not stated)	DNMT1 inh 60 | DNMT1 confirm inactive | Beacon interf inactive
c1ccc2c(c1)C1=NCCN1c1ccccc1-2	DNMT1 inh 65.5 (no result: Scp-1 inhibitor) | DNMT1 interf DR inactive | DNMT1 confirm 47.6 | Beacon interf inactive
COc1cccc(C(O)c2nc(-c3cccc(C(C)C)c3)cs2)c1 (configuration not stated)	none (no result: Scp-1 inhibitor)
C/C=C(\C)C(=O)Nc1cccc(C2=NOC3(C2)C[C@@H](C(N)=O)N(C(=O)/C(C)=C/C)C3)c1 (some centres not stated)	none
COC(=O)c1ccc(CSc2nc3scc(-c4cccs4)c3c(=O)[nH]2)o1	DNMT1 inh 80 | DNMT1 confirm inactive | Beacon interf inactive
